In ChEMBL document CHEMBL1121387, “Analgesic narcotic antagonists. 1. 8 beta-Alkyl-, 8 beta-acyl-, and 8 beta-(tertiary alcohol)dihydrocodeinones and -dihydromorphinones” (1980):

Experiments:
Rattus norvegicus = test: Analgesic activity measured by rat tail flick assay following s.c. administration.; assay type: functional; design: unit not given here
Procedure, shortened: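 Male albino rats (100–120 g). Two control reaction times are taken 30 min apart before dosing. For agonist activity, test drug is given subcutaneously with no morphine, and tail-flick reaction time is retested 20 min postdrug. Activity is judged against control groups. ED50 values with 95% confidence limits are obtained by Litchfield–Wilcoxon.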

Mus musculus = test: Analgesic activity was measured by acetic acid writhing test in mouse by giving subcutaneous injection; assay type: functional; design: unit not given here
Procedure, shortened: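 Male albino Charles River mice (18–22 g), five per dose, at least three doses per ED50. Salts are given in distilled water; free bases are dissolved with dilute HCl and then diluted with water. Drug is given s.c. 15 min before i.p. 0.5% HOAc (0.4 mL). Writhes are counted for 20 min, starting 5 min post-HOAc, and compared with controls. ED50 with 95% confidence limits by Litchfield–Wilcoxon.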

SMILES: C=C[C@H]1CC(=O)[C@@H]2Oc3c(OC)ccc4c3C23CCN(C)C(C4)C13 (stereo partly specified)
- ED50 (Rattus norvegicus): 130
- ED50 (Mus musculus): 13.8

SMILES: CCC[C@@H]1CC(=O)[C@@H]2Oc3c(OC)ccc4c3C23CCN(C)C(C4)C13 (stereo partly specified)
- ED50 (Rattus norvegicus): >25
- ED50 (Mus musculus): >25

SMILES: COc1ccc2c3c1O[C@H]1C(=O)C[C@H](C4CC4)C4C(C2)N(C)CCC341 (stereo partly specified)
- ED50 (Rattus norvegicus): >25
- ED50 (Mus musculus): 42

SMILES: COc1ccc2c3c1O[C@H]1C(=O)C[C@H](c4ccccc4)C4C(C2)N(C)CCC341 (stereo partly specified)
- ED50 (Mus musculus): >50

SMILES: CC[C@H]1CC(=O)[C@@H]2Oc3c(OC)ccc4c3C23CCN(C)C(C4)C13 (stereo partly specified)
- ED50 (Rattus norvegicus): 20.3
- ED50 (Mus musculus): 1.8

SMILES: CC[C@@H]1CC(=O)[C@@H]2Oc3c(OC)ccc4c3C23CCN(C)C(C4)C13 (stereo partly specified)
- ED50 (Rattus norvegicus): >30
- ED50 (Mus musculus): 3

SMILES: C=C(C)[C@H]1CC(=O)[C@@H]2Oc3c(OC)ccc4c3C23CCN(C)C(C4)C13 (stereo partly specified)
- ED50 (Mus musculus): >50

SMILES: COc1ccc2c3c1O[C@H]1C(=O)C[C@@H](C)C4C(C2)N(C)CCC341 (stereo partly specified)
- ED50 (Rattus norvegicus): 3.8
- ED50 (Mus musculus): 2

SMILES: CC[C@H]1CC(=O)[C@@H]2Oc3c(O)ccc4c3C23CCN(C)C(C4)C13 (stereo partly specified)
- ED50 (Rattus norvegicus): 1.12
- ED50 (Mus musculus): 0.41

SMILES: COc1ccc2c3c1O[C@H]1C(=O)C[C@H](C)C4C(C2)N(C)CCC341 (stereo partly specified)
- ED50 (Rattus norvegicus): 10.2
- ED50 (Mus musculus): 4.9

SMILES: COc1ccc2c3c1O[C@H]1C(=O)C[C@H](C(C)C)C4C(C2)N(C)CCC341 (stereo partly specified)
- ED50 (Rattus norvegicus): >55
- ED50 (Mus musculus): 21.7

SMILES: CCCC[C@H]1CC(=O)[C@@H]2Oc3c(OC)ccc4c3C23CCN(C)C(C4)C13 (stereo partly specified)
- ED50 (Rattus norvegicus): >50
- ED50 (Mus musculus): 27

SMILES: CCCCCCCC[C@H]1CC(=O)[C@@H]2Oc3c(OC)ccc4c3C23CCN(C)C(C4)C13 (stereo partly specified)
- ED50 (Rattus norvegicus): >50
- ED50 (Mus musculus): 25.9

SMILES: COc1ccc2c3c1O[C@H]1C(=O)C[C@H](C(C)(C)C)C4C(C2)N(C)CCC341 (stereo partly specified)
- ED50 (Rattus norvegicus): >25
- ED50 (Mus musculus): 17.6

SMILES: CCC[C@H]1CC(=O)[C@@H]2Oc3c(OC)ccc4c3C23CCN(C)C(C4)C13 (stereo partly specified)
- ED50 (Mus musculus): 17.5

SMILES: C[C@H]1CC(=O)[C@@H]2Oc3c(O)ccc4c3C23CCN(C)C(C4)C13 (stereo partly specified)
- ED50 (Rattus norvegicus): 1.6
- ED50 (Mus musculus): 0.24

SMILES: CCC(C)[C@H]1CC(=O)C2Oc3c(OC)ccc4c3C23CCN(C)C(C4)C13 (single isomer, unassigned; form 1)
- ED50 (Mus musculus): >25

SMILES: CCC(C)[C@H]1CC(=O)C2Oc3c(OC)ccc4c3C23CCN(C)C(C4)C13 (single isomer, unassigned; form 2)
- ED50 (Mus musculus): 14.1
